The whole screen tested about 2,400 compounds, of which fewer than 10 were called active. These entries were drawn from the full list. Unmarked numbers belong to inactive results.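 The calls were made as follows: active = activation of at least 50%; inactive = the rest.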
The compounds below were run against G-protein coupled receptor 183 (Homo sapiens) (UniProt P32249) (assay: EBI2 receptor activation without oxysterol – cell-based, single concentration, agonist mode, luminescence, counter-screen for EBI2 antagonist project, confirmation (AID 652000)). Settings: EBI2-expressing cells, 60 min, at 5 µM, active compounds read high, 0% vehicle, 100% 7α,25-dihydroxycholesterol control.
Method in brief: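 material = beta-arrestin reporter cell line | input = 1500 cells in each well | technique = luminescent detection reagent readout | times = overnight seeding and 60-min compound at 37°C, 60-min detection at 25°C | control set = 7alpha,25-OHC wells as positive control | probe or stimulus = no added oxysterol for test compounds | dosing = one dose from 10 mM stock, 2.5 nL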

Sequence of G-protein coupled receptor 183 (Homo sapiens) (P32249 whole entry, looked up): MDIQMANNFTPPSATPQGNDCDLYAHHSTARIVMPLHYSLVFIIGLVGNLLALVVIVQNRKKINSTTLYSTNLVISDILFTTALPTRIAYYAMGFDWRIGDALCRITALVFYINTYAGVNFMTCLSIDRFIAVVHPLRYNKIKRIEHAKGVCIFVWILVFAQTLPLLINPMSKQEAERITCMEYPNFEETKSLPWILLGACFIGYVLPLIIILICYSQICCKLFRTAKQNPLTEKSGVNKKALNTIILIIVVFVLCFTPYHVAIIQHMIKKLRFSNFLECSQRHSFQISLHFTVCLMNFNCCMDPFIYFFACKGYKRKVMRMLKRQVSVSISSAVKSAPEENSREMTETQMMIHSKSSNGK

SMILES | activation [%]
COc1ccc(-n2c(Cc3cccn3C)nnc2SCC(=O)Nc2cc(C)cc(C)c2)cc1 | 0.66
COc1ccc([C@H]2CC(=O)C=C(/C=C/c3ccc(Cl)cc3)C2)cc1 | -0.43
COc1ccccc1CCNC(=O)C1CCN(C(=O)/C=C/c2ccccc2)CC1 | -0.16
COc1ccc(C(c2nnnn2C2CCCC2)N2CCN(C/C=C/c3ccccc3)CC2)cc1 (stereo not given) | -0.25
CN1CCc2ccccc2C1Cc1ccccc1NC(=O)c1sc2ccccc2c1Cl (stereo not given) | -0.98
Cc1ccc(-n2ncc3c(=O)n(-c4ccc(C)c(C)c4)c(-c4ccco4)nc32)cc1 | -1.66
O=C(Nc1ccc(S(=O)(=O)N2CCCCC2)cc1)C1CC(=O)N(c2ccc(F)cc2)C1 (stereo not given) | 0.98
O=C(c1cc(=O)c2ccccc2o1)N1CCN(c2ccccc2)CC1 | 2.48
CCCC1CCC(=NNC(=S)NCCc2ccccc2)CC1 (stereo not given) | -1.07
Cc1cccc(N=C2NC(=O)/C(=C/c3cn(C)c4ccccc34)S2)c1 | -0.07
COc1ccc(-c2cc(NC=O)c3ncc(-c4cccc(C(=O)N(C)C)c4)n3c2)c(OC)c1 | -1.02
Cc1ccc(CSCCNC(=O)CN(c2ccc(F)cc2)S(C)(=O)=O)cc1 | 0.84
CC(C)N(Cc1ccccc1)C(=S)Nc1ccc(OC(F)F)cc1 | 0.07
CC(C)Cc1ccc(-c2cc3nc(NCc4cccc(Cl)c4)ccn3n2)cc1 | -1.2
CCOC(=O)N1CCN(C(=O)CSc2ccc(Cl)cc2)CC1 | 2.07
Cc1ccc(SCC(=O)N2CCN(c3ccc(F)cc3)CC2)cc1 | 4.12
CC(=O)/C(=N\Nc1ccc(Cl)cc1Cl)Sc1cccc2cccnc12 | -1.34
O=C(NCc1ccc(Cl)cc1)c1cc(=O)nc2sc(-c3ccccc3)nn12 | -0.48
COc1ccc(OC)c(C(=O)c2coc3ccc(O)c(CN4CCOCC4)c23)c1 | 0.62
O=C(/C=C/c1cccc(C(F)(F)F)c1)N1CCN(c2ccccn2)CC1 | -0.93
Cc1cccc(OCC(O)CN2CCN(S(=O)(=O)c3ccc(C)cc3C)CC2)c1 (stereo not given) | -0.98
COc1ccc(-c2cn(-c3ccc(OC)cc3)c(=S)[nH]2)cc1 | 1.66
O=C(CSc1ccccc1)Nc1cc(Cl)ccc1Oc1ccccc1 | -1.48
CCC(C)(C)NC(=O)c1cc([N+](=O)[O-])ccc1N1CCCCC1 | -1.43
CCOC(=O)N1CCN(C(=O)COc2ccc(Br)cc2)CC1 | 1.84
O=C(NCCNc1ccc([N+](=O)[O-])cc1)c1cccc2c(Br)cccc12 | 0.12
COc1ccccc1N1CCN(C(=O)c2cc(-c3ccc(Br)cc3)on2)CC1 | 1.43
Cc1cccc(C)c1-n1nnnc1C(CCc1ccccc1)N1CCN(C/C=C/c2ccccc2)CC1 (stereo not given) | -1.39

SMILES | activation [%]
O=C(CCc1ccccc1)NNC(=O)COc1ccc(Cl)cc1 | 0.21
COc1ccc(-c2nc(N)ncc2-c2ccc(Cl)cc2)c(O)c1 | 1.03
COc1cc(/C=C(\C#N)C(=O)Nc2ccc3ccccc3c2)c([N+](=O)[O-])cc1OC | -0.75
O=C(COc1ccc(Cl)cc1)N1CCN(S(=O)(=O)c2ccc(Cl)cc2)CC1 | 1.62
O=C(c1ccc(-n2cnnn2)cc1)N1CCN(C(c2ccccc2)c2ccccc2)CC1 | 1.53
Cc1cc(OCCOc2cccc3cccnc23)c(C)cc1Cl | 1.3
COc1ccc(C(C(=O)NC2CCCCC2)N(C(=O)c2snc(C(N)=O)c2N)c2ccccc2OC)cc1 (stereo not given) | 1.3
CCCCN=C1C([N+](=O)[O-])=CC=C2C1=NC1(CCCCC1)N2O | -0.38
c1ccc(C(c2ccccc2)N2CCN(Cc3nnnn3C3CCCCC3)CC2)cc1 | 0.25
COc1ccc(/C=N/N=C/c2c[nH]c(=O)c(C#N)c2Nc2ccccc2)cc1 | -1.52
COc1ccc(N(CC(=O)Nc2cc(OC)ccc2OC)S(=O)(=O)c2c(C)noc2C)cc1 | 1.12
Cc1ccc(S(=O)(=O)NCCNC(C)c2ccc(Br)cc2)cc1 (stereo not given) | 0.98
Cc1cccc(-n2c(O)c(C=Nc3ccccc3N)c(=O)[nH]c2=O)c1 | -2.25
O=C(/C=C/c1cccc([N+](=O)[O-])c1)N1CCN(Cc2ccccc2)CC1 | -0.29
O=c1[nH]c(CN2CCN(S(=O)(=O)c3ccc4c(c3)OCCO4)CC2)nc2sc3c(c12)CCCC3 | -1.11
O=C(NCCCc1ccccc1)C1CCC(=O)N(CCc2ccc(Cl)cc2)C1 (stereo not given) | 1.57
COc1ccc(C(=O)/C=C/c2ccc(OC3CSC3)cc2)cc1 | 2.89
CCOC(=O)C1CCN(C(=O)COc2cc(C)c(Br)c(C)c2)CC1 | 2.25
N#Cc1ccc(C2=CC(=O)C[C@H](c3ccc(Cl)cc3)C2)cc1 | 1.84
COc1cccc(NC(=O)Cn2c3ccc(F)cc3c3nc4n(c(=O)c32)CCS4)c1 | 0.89
COc1ccc2cc(C3=CC(=O)C[C@H](c4ccc5c(c4)OCO5)C3)ccc2c1 | -1.39
CCC(c1nnc(SCC(=O)NNC(=O)c2ccccc2)n1Cc1ccccc1)N(C)C (stereo not given) | -1.34
Cc1cc(C)c2c(=O)n3c(nc2c1)C(CC(C)C)NC(=O)c1cc2ccccc2cc1-3 (stereo not given) | 0.75
COc1ccc(OCC(=O)N2CCN(C(=O)c3cccs3)CC2)cc1 | 1.48
CCN1CCN(C(=O)CSc2ccc(C)cc2)CC1 | 0.02
Cc1ccc(OCC(=O)N2CCN(S(=O)(=O)c3ccc(Cl)s3)CC2)cc1C | 1.84
CCCCC(=O)N(C)c1c(CC)nc2c(OCc3ccc(Cl)cc3Cl)cccn12 | -1.02
